From ChEMBL document CHEMBL1123374, “Comparative pharmacology in the rat of ketamine and its two principal metabolites, norketamine and (Z)-6-hydroxynorketamine” (J Med Chem, 1986) come the findings set out here.

The nature of data set [1]: Partition coefficient was expressed as the ratio of the equilibrium concentration in benzene solvent to that in an equal volume of pH 7.4 aqueous buffer. Type of data set: ADME. In short, it runs like this: (§1)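 Compound at 100 µg/mL in organic solvent shaken with equal volume 0.1 M sodium phosphate buffer pH 7.4, 30 min, ambient temperature; phases separated by centrifugation, each quantified by GC against internal standard; coefficient = organic/aqueous concentration ratio; triplicate per solvent, mean ± SEM.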

A short description of data set [2]: Partition coefficient was expressed as the ratio of the equilibrium concentration in chloroform solvent to that in an equal volume of pH 7.4 aqueous buffer. Type of data set: ADME. In short, it runs like this: as §1
Another data set concerns Rattus norvegicus. Nature of the data set: Compound was administered to male Sprague-Dawley rats (250-300 g) by intravenous (iv) bolus injection at a dose of 40 mg/kg. Type of data set: functional. In short, it runs like this: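 Male Sprague-Dawley rats (250-300 g) with right jugular vein catheter, 48 h recovery; 40 mg/kg iv bolus as free base in propylene glycol/ethanol/water (40/10/50) or HCl salt in 0.9% saline; controls given vehicle. Anesthesia duration by loss of righting reflex; locomotor activity by stabilimeter, excitation ended at <2 events per 3 min; mean ± SEM, n = 4.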

Data set [3] can be described thus: Partition coefficient was expressed as the ratio of the equilibrium concentration in n-heptane solvent to that in an equal volume of pH 7.4 aqueous buffer. Type of data set: ADME. In short, it runs like this:
as §1

As for `NC1(c2ccccc2Cl)CCC[C@@H](O)C1=O` (stereo not given in full), the results for the Partition coefficient in data set [1], in data set [2] and in data set [3] were 1.44, 19.4 and 0.00963, respectively. This compound also had a Duration of anesthesia with Rattus norvegicus of 0 min. For the same compound, in the data set with Rattus norvegicus, the “Duration of increase in SLA” value was found to be 0 min.
As for `CNC1(c2ccccc2Cl)CCCCC1=O` (stereo not given) [KETAMINE], the values for the Partition coefficient in data set [1], in data set [2] and in data set [3] were 98.6, 299 and 6.36, respectively. Further, in the data set with Rattus norvegicus, the Duration of anesthesia is recorded as 7.11 min. Besides, in the data set with Rattus norvegicus, the “Duration of increase in SLA” value came to 24.65 min.
For the compound `NC1(c2ccccc2Cl)CCCCC1=O` (stereo not given) [NORKETAMINE], the Partition coefficient is on record as 52.6 in data set [1], 296 in data set [2] and 1.86 in data set [3]. This compound also gave a Duration of anesthesia in the data set on Rattus norvegicus of 3.24 min. The “Duration of increase in SLA” value in the data set on Rattus norvegicus amounted to 7.15 min.
